Measurements reported in ChEMBL document CHEMBL1255435, “Mechanism of resistance of hepatitis C virus replicons to structurally distinct cyclophilin inhibitors” (Antimicrob Agents Chemother, 2010).

What was measured:
Hepatitis C virus [1] = assay: Antiviral activity against HCV subtype 1b Con1 infected in cyclosporine A/NIM-resistant human HuH7 cells assessed as reduction in viral RNA level after 48 hrs by qRT-PCR analysis; assay type: functional, organism-based, Hepacivirus hominis; conditions: Con1, Huh-7, 48 h
Summary of the method: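 CsA/NIM-resistant cells were cured of replicon: G418 removed, then 1 μM BILN2061 for 2 weeks and 5 μM for 2 more. Wild-type pCon1 replicon RNA was electroporated back in and cells selected in 250 μg/ml G418 for at least 2 weeks. Pooled colonies were treated 48 h with compound; EC50 came from qRT-PCR HCV RNA normalized to total RNA.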

Hepatitis C virus [2] = assay: Antiviral activity against wild type HCV subtype 1b Con1 infected in human HuH7 cells assessed as reduction in viral RNA level after 48 hrs by qRT-PCR analysis; assay type: functional, organism-based, Hepacivirus hominis; conditions: Con1, Huh-7, 48 h
Summary of the method: (§1)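 Con1 genotype 1b subgenomic replicon Huh7 cells (clone A or derived lines) were seeded at 10,000/well overnight without G418. They were treated 48 h with serially diluted compound in 2% FBS and 0.5% DMSO. HCV RNA was measured by TaqMan qRT-PCR and normalized to total RNA. Six replicates per point; EC50 is the concentration giving 50% reduction in HCV RNA.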

Hepatitis C virus [3] = assay: Antiviral activity against cyclosporine A/NIM811-resistant HCV subtype 1b Con1 infected in human HuH7 cells assessed as reduction in viral RNA level after 48 hrs by qRT-PCR analysis; assay type: functional, organism-based, Hepacivirus hominis; conditions: Con1, Huh-7, 48 h; summary of the method: as §1
Hepatitis C virus [4] = assay: Antiviral activity against HCV subtype 1b Con1 infected in human HuH7 cells assessed as reduction in viral RNA level after 48 hrs by qRT-PCR analysis; assay type: functional, organism-based, Hepacivirus hominis; conditions: Con1, Huh-7, 48 h; summary of the method: as §1
Hepatitis C virus [5] = assay: Antiviral activity against cyclosporine A/NIM811-resistant HCV subtype 1b Con1 infected in human HuH7 cells assessed as reduction in viral RNA level after 48 hrs by qRT-PCR analysis relative to control; assay type: functional, Hepacivirus hominis, Huh-7
Summary of the method: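 Clone A replicon cells were resistance-selected by 8-week passage with increasing CsA up to 5 μM, then 5 μM NIM811 for 5 more weeks, with 250 μg/ml G418. Control cells were passaged in 0.2% DMSO for the same period. Both were seeded at 10,000/well and treated 48 h with serial dilutions in 2% FBS/0.5% DMSO. HCV RNA was measured by qRT-PCR, normalized to total RNA. EC50 expressed as fold over DMSO control.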

Hepatitis C virus [6] = assay: Antiviral activity against HCV subtype 1b Con1 infected in human HuH7 cells assessed as reduction in viral RNA level after 48 hrs by qRT-PCR analysis relative to control; assay type: functional, Hepacivirus hominis, Huh-7
Summary of the method: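 Subgenomic genotype 1b Con1 replicon cells (clone A and derived lines) seeded 10,000/well overnight without G418, then treated 48 h with serially diluted compound in 2% FBS, 0.5% DMSO. HCV RNA quantified by TaqMan qRT-PCR, normalized to total RNA; six replicates per point. Percent inhibition versus control cells; EC50 is the concentration reducing HCV RNA by 50%.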

Hepatitis C virus [7] = assay: Antiviral activity against HCV subtype 1b Con1 harboring wild type protease infected in human HuH7 cells assessed as reduction in viral RNA level after 48 hrs by qRT-PCR analysis; assay type: functional, organism-based, Hepacivirus hominis; conditions: Con1, Huh-7, 48 h; summary of the method: as §1
Hepatitis C virus [8] = assay: Antiviral activity against HCV subtype 1b Con1 harboring NS5A and NS5B C575G mutant […] infected in human HuH7 cells assessed as reduction in viral RNA level after 48 hrs by qRT-PCR analysis; assay type: functional, organism-based, Hepacivirus hominis; conditions: Con1, Huh-7, 48 h
Hepatitis C virus [9] = assay: Antiviral activity against cyclosporine A-resistant HCV subtype 1b Con1 infected in human HuH7 cells assessed as reduction in viral RNA level after 48 hrs by qRT-PCR analysis; conditions: Con1, Huh-7, 48 h
Hepatitis C virus [10] = assay: Antiviral activity against cyclosporine A/NIM-resistant HCV subtype 1b Con1 infected in human HuH7 cells assessed as reduction in viral RNA level after 48 hrs by qRT-PCR analysis; conditions: Con1, Huh-7, 48 h
Hepatitis C virus [11] = assay: Antiviral activity against HCV subtype 1b Con1 harboring NIM-resistant NS5A gene infected in human HuH7 cells assessed as reduction in viral RNA level after 48 hrs by qRT-PCR analysis; conditions: Con1, Huh-7, 48 h
Hepatitis C virus [12] = assay: Antiviral activity against HCV subtype 1b Con1 infected in human HuH7 cells assessed as reduction in viral RNA level after 48 hrs by MTS assay; conditions: Con1, Huh-7, 48 h

Structure (SMILES) | EC50 (Hepatitis C virus [1]) [nM] | EC50 (Hepatitis C virus [2]) [nM] | EC50 (Hepatitis C virus [3]) [nM] | EC50 (Hepatitis C virus [4]) [nM] | fold change (FC) (Hepatitis C virus [5]) | fold change (FC) (Hepatitis C virus [6]) | EC50 (Hepatitis C virus [7]) [nM] | EC50 (Hepatitis C virus [8]) [nM] | EC50 (Hepatitis C virus [9]) [nM] | EC50 (Hepatitis C virus [10]) [nM] | EC50 (Hepatitis C virus [11]) [nM] | EC50 (Hepatitis C virus [12]) [nM]
C/C=C/C[C@@H](C)[C@@H](O)[C@H]1C(=O)N[C@@H](CC)C(=O)N(C)CC(=O)N(C)[C@@H]([C@@H](C)CC)C(=O)NC(C(C)C)C(=O)N(C)[C@@H](CC(C)C)C(=O)N[C@@H](C)C(=O)N[C@H](C)C(=O)N(C)C(CC(C)C)C(=O)N(C)[C@@H](CC(C)C)C(=O)N(C)[C@@H](C(C)C)C(=O)N1C (single isomer, unassigned) [NIM811] | 170 | 120 | 1500 | 84 | 17.9 | 1 | 230 | 1140 | 830 | 3500 | 940 | –
COc1ccc2c(O[C@@H]3C[C@H]4C(=O)N[C@]5(C(=O)O)C[C@H]5/C=C\CCCCC[C@H](NC(=O)OC5CCCC5)C(=O)N4C3)cc(-c3csc(NC(C)C)n3)nc2c1 [CILUPREVIR] | – | – | – | 1.4 | – | – | – | – | – | – | – | –
C/C=C/C[C@@H](C)[C@@H](O)[C@H]1C(=O)N[C@@H](CC)C(=O)N(C)CC(=O)N(C)[C@@H](CC(C)C)C(=O)N[C@@H](C(C)C)C(=O)N(C)[C@@H](CC(C)C)C(=O)N[C@@H](C)C(=O)N[C@H](C)C(=O)N(C)[C@@H](CC(C)C)C(=O)N(C)[C@@H](CC(C)C)C(=O)N(C)[C@@H](C(C)C)C(=O)N1C [CYCLOSPORINE] | – | – | – | – | – | – | – | – | 3390 | > 10000 | – | 210
